{"source": "paper PMC9321596", "about": "(Chemmedchem, 2022)", "molecules": {"B1": {"name": "Methyl acetyl-L-alanyl-L-seryl-L-prolyl-L-phenylalaninate (5 h) (peptide)", "peptide": "Ac-ASPF-OMe", "SMILES": "COC(=O)[C@H](Cc1ccccc1)NC(=O)[C@@H]1CCCN1C(=O)[C@H](CO)NC(=O)[C@H](C)NC(C)=O"}, "B2": {"name": "Methyl acetyl-L-alanyl-L-histidyl-L-prolyl-L-phenylalaninate (5 k) (peptide)", "peptide": "Ac-AHPF-OMe", "SMILES": "COC(=O)[C@H](Cc1ccccc1)NC(=O)[C@@H]1CCCN1C(=O)[C@H](Cc1c[nH]cn1)NC(=O)[C@H](C)NC(C)=O"}, "B3": {"name": "Methyl acetyl-L-alanyl-L-methionyl-L-prolyl-L-phenylalaninate (5 l) (peptide)", "peptide": "Ac-AMPF-OMe", "SMILES": "COC(=O)[C@H](Cc1ccccc1)NC(=O)[C@@H]1CCCN1C(=O)[C@H](CCSC)NC(=O)[C@H](C)NC(C)=O"}, "B4": {"name": "Methyl acetyl-L-alanyl-L-glutaminyl-L-prolyl-L-phenylalaninate (5 m) (peptide)", "peptide": "Ac-AQPF-OMe", "SMILES": "COC(=O)[C@H](Cc1ccccc1)NC(=O)[C@@H]1CCCN1C(=O)[C@H](CCC(N)=O)NC(=O)[C@H](C)NC(C)=O"}, "B5": {"name": "Methyl acetyl-L-alanyl-L-valyl-L-prolyl-L-phenylalaninate (5 b) (peptide)", "peptide": "Ac-AVPF-OMe", "SMILES": "COC(=O)[C@H](Cc1ccccc1)NC(=O)[C@@H]1CCCN1C(=O)[C@@H](NC(=O)[C@H](C)NC(C)=O)C(C)C"}}, "key": {"[1]": {"target": "recombinant human 6His-tagged-Pin1 (Homo sapiens, UniProt Q13526)", "sequence (Q13526 whole entry)": "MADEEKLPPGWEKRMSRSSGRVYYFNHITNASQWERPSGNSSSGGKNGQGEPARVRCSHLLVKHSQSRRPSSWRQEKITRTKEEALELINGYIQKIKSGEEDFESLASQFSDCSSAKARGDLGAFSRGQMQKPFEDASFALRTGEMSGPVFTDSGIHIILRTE", "assay": "Direct-binding assay", "in_short": "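Label-free optical biosensor assay. His6-Pin1 was expressed in E. coli BL21(DE3), purified, and immobilised at 150 µg/mL in 20 mM sodium acetate pH 5.5 overnight at 4 °C. Equilibrated 4 h in PBS, 0.5% DMSO, pH 7.4, then baseline read. Peptides were serially diluted to twelve concentrations from 500 µM final and read over 1 h. KD came from last-baseline-to-maximum signal, mean ± S.D. of three independent experiments.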"}, "[2]": {"tested_on": "cancer cell lines (A549, HCT116, MCF7, LNCaP)", "assay": "MTT anti-proliferative assay, R8 peptides, cancer cell lines", "assay_type": "cell-based, human", "conditions": "10 μM, after 24 h, effect persisted up to 48 h; all cancer cells tested", "in_short": "(§1)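 MTT viability. A549, HCT116, MCF7 and AC16 were grown in DMEM; LNCaP in RPMI 1640. Both media had 10% FBS, penicillin/streptomycin, amphotericin-B and 2 mM L-glutamine. Cells seeded at 3×10⁴/well, treated in triplicate at 10 µM for 24 and 48 h. MTT 0.5 mg/mL for 3 h, formazan dissolved in DMSO, absorbance read at 570 nm. Expressed as % of untreated control, mean ± S.D. of three independent experiments.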"}, "HCT116 cells [3]": {"tested_on": "HCT116 cells", "assay": "MTT anti-proliferative assay, HCT116", "assay_type": "cell-based, human", "conditions": "10 μM, 24 h", "in_short": "as §1"}, "HCT116 cells [4]": {"tested_on": "HCT116 cells", "assay": "Cell cycle analysis by flow cytometry", "assay_type": "cell-based, human", "conditions": "10 μM, 48 h", "in_short": "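HCT116 cells plated at 2×10⁵ cells/mL in triplicate and treated at 10 µM for 48 h. Harvested in PBS, spun at 1200 rpm for 5 min, then resuspended in hypotonic buffer (1×PBS, 0.1% sodium citrate, 0.1% NP-40, RNase A, […]). Held 30 min at RT in the dark, then run on flow cytometry with SSC-A/FSC-A gating and PI-A intensity.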"}, "AC16 non-tumor cells": {"tested_on": "AC16 non-tumor cells", "assay": "MTT anti-proliferative assay, R8 peptides, AC16", "assay_type": "cell-based, human", "conditions": "10 μM, 24 h and 48 h", "in_short": "as §1"}, "[5]": {"target": "parvulin-14 (Par14), also known as Pin4 (human) (UniProt Q9Y237)", "sequence (Q9Y237 whole entry)": "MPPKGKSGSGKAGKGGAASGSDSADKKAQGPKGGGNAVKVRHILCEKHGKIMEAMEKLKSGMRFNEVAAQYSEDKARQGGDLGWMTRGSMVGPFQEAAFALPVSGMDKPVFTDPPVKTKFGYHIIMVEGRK", "assay": "Corning Epic label-free optical biosensor"}, "[6]": {"target": "NIMA interacting protein 1 (Pin1) (human) (UniProt Q13526)", "sequence (Q13526 whole entry)": "as the sequence (Q13526 whole entry) above", "assay": "Corning Epic label-free optical biosensor"}, "[7]": {"target": "recombinant human 6His-tagged-Pin4 (Homo sapiens, UniProt Q9Y237)", "sequence (Q9Y237 whole entry)": "as the sequence (Q9Y237 whole entry) above", "assay": "Direct-binding assay"}}, "note": "Square brackets hold non-standard residues; d marks the D form. Peptide text beside a SMILES is read from it. * marks the point of attachment. Cbz = O=C(OCc1ccccc1)*; βAla = NCCC(=O)O"}
{"molecule": "COC(=O)[C@H](Cc1ccccc1)NC(=O)[C@@H]1CCCN1C(=O)[C@H](CCCNC(=N)NS(=O)(=O)c1c(C)cc(OC)c(C)c1C)NC(=O)[C@H](C)NC(C)=O", "note": "[5 c, Methyl N^2‐(acetyl‐L‐alanyl)‐N^ω‐((4‐methoxy‐2,3,6‐trimethylphenyl)sulfonyl)‐L‐arginyl‐L‐prolyl‐L‐phenylalaninate]", "values": [{"measurement": "binding to Pin1 (in words)", "setting": "[1]", "result": "very little or no binding affinity"}]}
{"molecule": "COC(=O)[C@H](Cc1ccccc1)NC(=O)[C@@H]1CCCN1C(=O)[C@H](CCCCNC(=O)OCc1ccccc1)NC(=O)[C@H](C)NC(=O)CCNC(=O)[C@H](CCCNC(=N)N)NC(=O)[C@H](CCCNC(=N)N)NC(=O)[C@H](CCCNC(=N)N)NC(=O)[C@H](CCCNC(=N)N)NC(=O)[C@H](CCCNC(=N)N)NC(=O)[C@H](CCCNC(=N)N)NC(=O)[C@H](CCCNC(=N)N)NC(=O)[C@@H](N)CCCNC(=N)N", "note": "[R8–5 i] (H-RRRRRRRR[βAla]AK(Cbz)PF-OMe; N-terminus assumed)", "values": [{"measurement": "reduction of cell proliferation", "setting": "[2]", "result": "50–60%"}, {"measurement": "reduction of cell proliferation", "setting": "HCT116 cells [3]", "result": "~60", "unit": "%"}, {"measurement": "cells within G1 phase", "setting": "HCT116 cells [4]", "result": 66.4, "unit": "%"}, {"measurement": "binding to Pin1 (in words)", "setting": "[1]", "result": "does not reach saturation"}, {"measurement": "anti-proliferative activity", "setting": "AC16 non-tumor cells", "result": "less than 20%"}]}
{"molecule": "COC(=O)[C@H](Cc1ccccc1)NC(=O)[C@@H]1CCCN1C(=O)[C@H](Cc1c[nH]cn1)NC(=O)[C@H](C)NC(=O)CCNC(=O)[C@H](CCCNC(=N)N)NC(=O)[C@H](CCCNC(=N)N)NC(=O)[C@H](CCCNC(=N)N)NC(=O)[C@H](CCCNC(=N)N)NC(=O)[C@H](CCCNC(=N)N)NC(=O)[C@H](CCCNC(=N)N)NC(=O)[C@H](CCCNC(=N)N)NC(=O)[C@@H](N)CCCNC(=N)N", "note": "[R8–5 k] (H-RRRRRRRR[βAla]AHPF-OMe; N-terminus assumed)", "values": [{"measurement": "reduction of cell proliferation", "setting": "[2]", "result": "50–60%"}, {"measurement": "reduction of cell proliferation", "setting": "HCT116 cells [3]", "result": "~60", "unit": "%"}, {"measurement": "cells within G1 phase", "setting": "HCT116 cells [4]", "result": 61.2, "unit": "%"}, {"measurement": "anti-proliferative activity", "setting": "AC16 non-tumor cells", "result": "less than 20%"}]}
{"molecule": "Methyl N2-(acetyl-L-alanyl)-N6-((benzyloxy)carbonyl)-L-lysyl-L-prolyl-L-phenylalaninate (5 i) (peptide)", "values": [{"measurement": "Kd", "setting": "[5]", "result": 28.2, "unit": "µM"}, {"measurement": "Kd", "setting": "[6]", "result": 70.2, "unit": "µM"}]}
{"molecule": "Methyl N2-(acetyl-L-alanyl)-Nω-((4-methoxy-2,3,6-trimethylphenyl)sulfonyl)-L-arginyl-L-prolyl-L-phenylalaninate (5 c) (peptide)", "values": [{"measurement": "Kd", "setting": "[6]", "result": 53.6, "unit": "µM"}]}
{"molecule": "Methyl N‐(acetyl‐L‐alanyl)‐O‐benzyl‐L‐seryl‐L‐prolyl‐L‐phenylalaninate [5 g]", "values": [{"measurement": "binding to Pin1 (in words)", "setting": "[1]", "result": "very little or no binding affinity"}]}
{"molecule": "Methyl acetyl-L-alanyl-L-lysyl-L-prolyl-L-phenylalaninate (5 j) (peptide)", "values": [{"measurement": "Kd", "setting": "[6]", "result": 22.4, "unit": "µM"}]}
{"molecule": "Methyl acetyl‐L‐alanyl‐L‐lysyl‐D‐prolyl‐L‐phenylalaninate [5 p]", "values": [{"measurement": "binding to Pin1 (in words)", "setting": "[1]", "result": "abrogates the interaction"}]}
{"molecule": "tert‐Butyl (S)‐4‐((S)‐2‐acetamidopropanamido)‐5‐((S)‐2‐(((R)‐1‐methoxy‐1‐oxo‐3‐phenylpropan‐2‐yl)carbamoyl)pyrrolidin‐1‐yl)‐5‐oxopentanoate [5 e]", "values": [{"measurement": "binding to Pin4 (in words)", "setting": "[7]", "result": "micromolar range"}, {"measurement": "binding to Pin1 (in words)", "setting": "[1]", "result": "very little or no binding affinity"}]}
{"molecule": "Ac-AGPF-OMe (SMILES COC(=O)[C@H](Cc1ccccc1)NC(=O)[C@@H]1CCCN1C(=O)CNC(=O)[C@H](C)NC(C)=O)", "note": "[Methyl acetyl-L-alanylglycyl-L-prolyl-L-phenylalaninate (5 a)]", "values": [{"measurement": "Kd", "setting": "[6]", "result": 6.09, "unit": "µM"}]}
{"molecule": "Ac-[dA]EPF-OMe", "values": [{"measurement": "Kd", "setting": "[5]", "result": 18.6, "unit": "µM"}]}
{"molecule": "B1", "values": [{"measurement": "Kd", "setting": "[6]", "result": 4.5, "unit": "µM"}]}
{"molecule": "B2", "values": [{"measurement": "Kd", "setting": "[5]", "result": 5.7, "unit": "µM"}]}
{"molecule": "B3", "values": [{"measurement": "Kd", "setting": "[6]", "result": 14.1, "unit": "µM"}]}
{"molecule": "B4", "values": [{"measurement": "Kd", "setting": "[6]", "result": 62.5, "unit": "µM"}]}
{"molecule": "B5", "values": [{"measurement": "Kd", "setting": "[6]", "result": 6.11, "unit": "µM"}]}
{"molecule": "Ac-ARPF-OMe", "note": "[Methyl acetyl-L-alanyl-L-arginyl-L-prolyl-L-phenylalaninate (5 d)]", "values": [{"measurement": "Kd", "setting": "[6]", "result": 30.5, "unit": "µM"}]}
